Results: ChEMBL document CHEMBL4342521 (J Med Chem, 2020)
Activity calls are given as the source filed them. No cut-off for these calls is given here.

Key:
Histone deacetylase 4 = Histone deacetylase 4 (Homo sapiens, UniProt P56524); assay: Inhibition of recombinant human HDAC4 using Boc-Lys (trifluoroacetyl)-AMC as substrate preincubated for 1 hr followed by substrate addition and measured after 2 hrs by fluorescence based micro plate reader analysis
Method in brief: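 Recombinant enzyme was preincubated with serially varied inhibitor for 1 h at 30 °C. Boc-Lys(trifluoroacetyl)-AMC was then added to a final 50 μM and incubated 2 h at 30 °C. The reaction was stopped with developer containing trypsin and TSA, and fluorescence (ex 360/em 460 nm) was read 30 min later. Inhibition was taken relative to control wells and fitted to a variable-slope log(inhibitor) curve. Values are the mean of at least three experiments.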

SR [1] = assay: Antiproliferative activity against human SR cells assessed as reduction in cell viability after 48 hrs by CellTiter-Blue assay; type: functional; conditions: read-out: LC50 (the source's name)
Method in brief: (§1)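 NCI-60 panel lines grown in RPMI1640 with 10% FBS at 37 °C, 5% CO₂. Seeded at 5,000–10,000 cells/well and pre-incubated overnight. Exposed for 48 h to six 10-fold dilutions (top final 10 μM), with a time-zero plate read at dosing. CellTiter-Blue (0.125 mg/mL) for 2–4 h, fluorescence 560/590 nm, triplicate curves.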

HOP-62 = assay: Antiproliferative activity against human HOP62 cells assessed as reduction in cell viability after 48 hrs by CellTiter-Blue assay; type: functional; conditions: HOP-62, 48 h, read-out: LC50 (the source's name)
Method in brief: (§2)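 Cells grown in RPMI1640 with 10% FBS at 37 °C, 5% CO₂. 5,000–10,000 cells/well were pre-incubated overnight, and a time-zero CellTiter-Blue read was taken. Six 10-fold dilutions (top final 10 μM) were applied for 48 h, followed by 0.125 mg/mL CellTiter-Blue for 2–4 h. Resorufin fluorescence was read at ex 560/em 590 nm. […] Triplicates.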

NCI-H23 = assay: Antiproliferative activity against human NCI-H23 cells assessed as reduction in cell viability after 48 hrs by CellTiter-Blue assay; type: functional; conditions: NCI-H23, 48 h, read-out: LC50 (the source's name); method in brief: as §2
NCI-H522 = assay: Antiproliferative activity against human NCI-H522 cells assessed as reduction in cell viability after 48 hrs by CellTiter-Blue assay; type: functional; conditions: NCI-H522, 48 h, read-out: LC50 (the source's name); method in brief: as §2
COLO 205 = assay: Antiproliferative activity against human COLO205 cells assessed as reduction in cell viability after 48 hrs by CellTiter-Blue assay; type: functional; conditions: COLO 205, 48 h, read-out: LC50 (the source's name); method in brief: as §2
HT-29 = assay: Antiproliferative activity against human HT-29 cells assessed as reduction in cell viability after 48 hrs by CellTiter-Blue assay; type: functional; conditions: HT-29, 48 h, read-out: LC50 (the source's name); method in brief: as §2
KM12 = assay: Antiproliferative activity against human KM12 cells assessed as reduction in cell viability after 48 hrs by CellTiter-Blue assay; type: functional; conditions: KM12, 48 h, read-out: LC50 (the source's name); method in brief: as §2
SF-295 = assay: Antiproliferative activity against human SF295 cells assessed as reduction in cell viability after 48 hrs by CellTiter-Blue assay; type: functional; conditions: SF-295, 48 h, read-out: LC50 (the source's name); method in brief: as §2
SNB-19 = assay: Antiproliferative activity against human SNB19 cells assessed as reduction in cell viability after 48 hrs by CellTiter-Blue assay; type: functional; conditions: SNB-19, 48 h, read-out: LC50 (the source's name); method in brief: as §2
LOX IMVI = assay: Antiproliferative activity against human LOXIMVI cells assessed as reduction in cell viability after 48 hrs by CellTiter-Blue assay; type: functional; conditions: read-out: LC50 (the source's name); method in brief: as §2
Malme-3M = assay: Antiproliferative activity against human MALME-3M cells assessed as reduction in cell viability after 48 hrs by CellTiter-Blue assay; type: functional; conditions: read-out: LC50 (the source's name); method in brief: as §2
M14 = assay: Antiproliferative activity against human M14 cells assessed as reduction in cell viability after 48 hrs by CellTiter-Blue assay; type: functional; conditions: M14, 48 h, read-out: LC50 (the source's name); method in brief: as §2
SK-MEL-2 = assay: Antiproliferative activity against human SK-MEL-2 cells assessed as reduction in cell viability after 48 hrs by CellTiter-Blue assay; type: functional; conditions: SK-MEL-2, 48 h, read-out: LC50 (the source's name); method in brief: as §2
UACC-62 = assay: Antiproliferative activity against human UACC62 cells assessed as reduction in cell viability after 48 hrs by CellTiter-Blue assay; type: functional; conditions: UACC-62, 48 h, read-out: LC50 (the source's name); method in brief: as §1
OVCAR-4 = assay: Antiproliferative activity against human OVCAR4 cells assessed as reduction in cell viability after 48 hrs by CellTiter-Blue assay; type: functional; conditions: OVCAR-4, 48 h, read-out: LC50 (the source's name); method in brief: as §2
SK-OV-3 = assay: Antiproliferative activity against human SKOV3 cells assessed as reduction in cell viability after 48 hrs by CellTiter-Blue assay; type: functional; conditions: SK-OV-3, 48 h, read-out: LC50 (the source's name); method in brief: as §2
SN12C = assay: Antiproliferative activity against human SN12C cells assessed as reduction in cell viability after 48 hrs by CellTiter-Blue assay; type: functional; conditions: read-out: LC50 (the source's name); method in brief: as §2
MV4-11 [2] = assay: Antiproliferative activity agaisnt human MV4-11 cells expressing wild type p53/FLT3-ITD mutant assessed as cell death at 10 uM after 48 hrs by CellTiter-blue assay; type: functional, cell-based
MV4-11 [3] = assay: Down regulation of STAT5 in human MV4-11 cells harboring wild type p53/FLT3-ITD mutant at 50 to 200 nM after 24 hrs by Western blot analysis; type: functional, cell-based
Method in brief: (§3)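 Cells (1,500,000 per well) grown 12 h, then drug-treated as specified. Lysed in RIPA buffer, sonicated, centrifuged, protein normalized by BCA. Run on 4–12% Bis-Tris gels in MES, transferred, probed overnight at 4 °C with primary antibodies at 1/1000. Actin served as reference for LC3-II quantitation.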

MV4-11 [4] = assay: Induction of apoptosis in human MV4-11 cells harboring wild type p53/FLT3-ITD mutant assessed as upregulation of P21WAF1/Cip1 expression at 50 to 200 nM after 24 hrs by Western blot analysis; type: functional, cell-based; method in brief: as §3
MV4-11 [5] = assay: Inhibition of MDM2 degradation in human MV4-11 cells harboring wild type p53/FLT3-ITD mutant at 100 nM after 12 hrs in presence of MDM2 inhibitor RG7388 by Western blot analysis relative to control; type: functional; conditions: MV4-11, 12 h; method in brief: as §3
SR [6] = assay: Induction of apoptosis in human SR cells harboring wild type p53 assessed as pro-caspase 3 cleavage at 50 to 200 nM after 24 hrs by Western blot anlaysis; type: functional, cell-based; method in brief: as §3
HL-60 = assay: Effect on c-Flip protein degradation in p53 null human HL60 cells harboring wild type FLT3 at 50 to 200 nM after 24 hrs by Western blot analysis; type: functional, cell-based; method in brief: as §3
RS4-11 = assay: Effect on LC3 degradation in human RS4:11 cells harboring wild type p53/FLT3 at 50 to 200 nM after 24 hrs by Western blot analysis; type: functional, cell-based; method in brief: as §3
MV4-11 [7] = assay: Induction of apoptosis in human MV4-11 cells assessed as cleavage of pro caspase 3 at 200 nM after 24 hrs in presence of 50 uM z-VAD by Western blot analysis; type: functional, cell-based; method in brief: as §3

Chain of Histone deacetylase 4 (P56524 whole entry): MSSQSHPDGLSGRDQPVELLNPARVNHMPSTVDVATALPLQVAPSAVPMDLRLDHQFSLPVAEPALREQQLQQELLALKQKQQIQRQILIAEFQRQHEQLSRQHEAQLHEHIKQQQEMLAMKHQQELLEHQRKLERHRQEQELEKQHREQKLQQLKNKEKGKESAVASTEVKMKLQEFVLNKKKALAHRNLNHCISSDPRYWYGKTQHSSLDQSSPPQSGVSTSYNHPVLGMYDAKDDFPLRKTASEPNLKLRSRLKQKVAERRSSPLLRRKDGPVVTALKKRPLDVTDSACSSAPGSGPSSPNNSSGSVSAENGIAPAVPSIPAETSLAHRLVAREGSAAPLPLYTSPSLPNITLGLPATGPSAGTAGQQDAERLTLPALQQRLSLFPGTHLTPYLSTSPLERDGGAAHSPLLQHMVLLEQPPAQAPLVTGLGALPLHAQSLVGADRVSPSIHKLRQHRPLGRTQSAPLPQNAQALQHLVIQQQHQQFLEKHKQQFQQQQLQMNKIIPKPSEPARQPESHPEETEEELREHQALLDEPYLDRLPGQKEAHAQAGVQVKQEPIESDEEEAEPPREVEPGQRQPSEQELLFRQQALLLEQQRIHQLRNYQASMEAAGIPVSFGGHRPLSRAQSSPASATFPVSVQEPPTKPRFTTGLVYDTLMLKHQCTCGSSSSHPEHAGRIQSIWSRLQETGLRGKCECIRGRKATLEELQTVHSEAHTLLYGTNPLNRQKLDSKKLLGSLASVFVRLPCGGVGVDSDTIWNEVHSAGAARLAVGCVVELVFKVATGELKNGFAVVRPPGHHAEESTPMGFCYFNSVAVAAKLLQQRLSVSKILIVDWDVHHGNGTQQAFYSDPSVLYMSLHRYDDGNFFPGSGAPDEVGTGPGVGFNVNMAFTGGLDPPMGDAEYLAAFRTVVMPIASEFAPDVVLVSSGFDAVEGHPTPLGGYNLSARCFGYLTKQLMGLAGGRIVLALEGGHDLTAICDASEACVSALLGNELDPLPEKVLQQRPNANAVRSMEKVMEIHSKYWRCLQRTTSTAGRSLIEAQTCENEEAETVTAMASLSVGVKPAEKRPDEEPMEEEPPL

CCCNNC(=O)/C=C/c1ccc(CNCCc2c(C)[nH]c3ccccc23)cc1.O=C(O)C(F)(F)F
IC50 (Histone deacetylase 4): > 10 µM | CC50 (SR [1]): > 10 µM | CC50 (HOP-62): > 10 µM | CC50 (NCI-H23): > 10 µM | CC50 (NCI-H522): > 10 µM | CC50 (COLO 205): 0.66 µM | CC50 (HT-29): > 10 µM | CC50 (KM12): > 10 µM | CC50 (SF-295): > 10 µM | CC50 (SNB-19): > 10 µM | CC50 (LOX IMVI): 0.537 µM | CC50 (Malme-3M): > 10 µM | CC50 (M14): > 10 µM | CC50 (SK-MEL-2): > 10 µM | CC50 (UACC-62): 0.589 µM | CC50 (OVCAR-4): > 10 µM | CC50 (SK-OV-3): > 10 µM | CC50 (SN12C): > 10 µM | Activity (MV4-11 [2]): Active | Activity (MV4-11 [3]): Active | Activity (MV4-11 [4]): Active | inhibition at 0.1 µM (MV4-11 [5]): 100% | Activity (SR [6]): inactive | Activity (HL-60): Active | Activity (RS4-11): inactive | Activity (MV4-11 [7]): inactive
